# This is a sample that favours compounds with a hit; in the whole collection about 4.7% have one here.
# MrgX1 allo act: human MrgX1 positive allosteric modulation, primary screen. Q96LB2. MrgX1-HEK293, Fluo-4 calcium flux, FDSS; stronger effect = higher value. B-score at 10 µM. 310,000 compounds, 0.63% hits;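 active = plate-corrected calcium response at least 3 library SD above typical, normal starting fluorescence, not activating the receptor alone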;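 note: compound read alongside a low EC10 to EC30 dose of BAM8-22 agonist; peak minus trough fluorescence over baseline measured at the second addition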
# Target sequence (Q96LB2 whole entry, looked up): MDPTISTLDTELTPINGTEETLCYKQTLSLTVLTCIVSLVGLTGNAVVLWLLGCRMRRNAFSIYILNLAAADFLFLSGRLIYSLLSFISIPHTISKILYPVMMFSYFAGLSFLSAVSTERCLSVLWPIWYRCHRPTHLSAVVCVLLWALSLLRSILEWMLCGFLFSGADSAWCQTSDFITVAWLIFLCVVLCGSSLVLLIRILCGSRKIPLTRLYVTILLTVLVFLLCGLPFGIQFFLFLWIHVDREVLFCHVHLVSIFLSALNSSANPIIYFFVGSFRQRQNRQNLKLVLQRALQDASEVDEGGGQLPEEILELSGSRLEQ
# RGS4 inh: inhibitors of human RGS4; P49798; HEK293 M3R/RGS4 inducible, Fluo-4 calcium flux; stronger effect = higher value; triggered by carbachol at its EC20; B-score at 10 µM; 310,000 compounds, 0.45% hits;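 active = B-score, a plate-corrected calcium signal, over three deviations above library mean, with baseline fluorescence within five deviations of library mean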;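 note: RGS4 expression induced by doxycycline in cells with stable M3 receptor; B-score is computed from the integrated fluorescence ratio over baseline after carbachol; higher B-score means a larger calcium signal and so more RGS4 inhibition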
# Target sequence (P49798 whole entry, looked up): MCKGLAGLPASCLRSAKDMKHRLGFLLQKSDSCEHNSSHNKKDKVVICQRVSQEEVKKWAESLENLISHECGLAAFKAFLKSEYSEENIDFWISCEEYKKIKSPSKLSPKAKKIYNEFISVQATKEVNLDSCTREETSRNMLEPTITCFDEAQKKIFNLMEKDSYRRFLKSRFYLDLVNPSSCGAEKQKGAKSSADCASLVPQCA
# RGS4 act: RGS4 potentiation or activation. 310,000 compounds, 0.92% hits. HEK293 M3R/inducible RGS4, carbachol calcium flux Fluo4; stronger effect = lower value. B-score at 10 µM;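 active = B-score of the integrated calcium signal more than 4 SD below the library mean, with starting fluorescence not abnormally high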;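 note: negative B-score means reduced calcium response which marks RGS4 activation or potentiation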
#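 Reagent: ECmax carbachol challenge; Test system: M3R-expressing HEK293 line, RGS4 induced by doxycycline; Schedule: overnight RGS4 induction, 30 min dye load 37 °C, 20 min compound RT; Detection: calcium dye Fluo4 fluorescence; Read-out: Agonist-evoked peak-minus-minimum fluorescence over baseline, integrated ratio, B score.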
# MrgX1 agonist: agonists of human MrgX1 receptor | Q96LB2 | MrgX1-HEK293 cells, Fluo-4 calcium fluorescence, agonist mode; stronger effect = higher value | B-score at 10 µM | 310,000 compounds, 0.44% hits | AID 588627;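 active = calcium response B-score plate-corrected fluorescence ratio at least 3 library SD, with starting fluorescence B-score inside 5 SD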
#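 Material – MrgX1-expressing HEK293 cells · Input – 15,000 cells seeded per well · Dosing – compound as first of three additions · Times – overnight seeding, then 1 h dark dye loading · Measured by – kinetic Fluo-4 NW fluorescence of intracellular calcium · Read-out – B-scored fluorescence response ratio · Benchmarks – positive and negative control wells on each plate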
# Cl transport mod: modulators of human KCC2 chloride dependent transport | Q9H2X9 | KCC2 cells, thallium flux FluoZin-2 fluorescence | B-score of Tl+ flux slope (higher = more flux/activation; lower = inhibition) at 10 µM | 190,000 compounds, 2.2% hits;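 active = thallium flux slope and its plate-corrected score both differing from the plate sample mean at a set confidence after two filtering rounds, in either direction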;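 note: slope of fluorescence scaled to starting intensity during 10 to 20 s after thallium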
# MrgX1 antagonist: antagonists of human MrgX1 receptor; B-score at 10 µM; Q96LB2; MRGX1-HEK293 calcium flux, Fluo-4, BAM8-22 antagonism; stronger effect = lower value; 310,000 compounds, 1.3% hits;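 active = calcium-response B-score plate-corrected more than 3 library SD below zero, starting fluorescence within 5 deviations, no agonist response on first addition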;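 note: peak minus trough fluorescence over baseline after final BAM8-22 challenge near maximal dose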
# RGS4 block valid: RGS4 inhibitor validation; shares compounds with RGS4 inh; AID 492999; HEK293 M3R/RGS4, carbachol calcium Fluo-4 fluorescence; carbachol added at its EC20; 0 = buffer wells, 100 = carbachol control; 1,700 compounds, 65% hits; calcium response, % at 10 µM;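 active = duplicate-averaged calcium response above the buffer-only control mean plus 5 SD of those controls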;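 note: integrated fluorescence ratio F max minus min over baseline F0; higher response in RGS4-induced cells means RGS4 inhibition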
# M3R Ca ctr: checks RGS4 inhibitor effects in non-induced HEK293 M3R cells | carbachol calcium Fluo-4; submaximal (EC20) carbachol stimulus; buffer wells 0%, carbachol control wells 100% | shares compounds with RGS4 inh | AID 493000 | activity (percent), % at 10 µM | 1,900 compounds, 20% hits; call rule not given here;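 note: RGS4 induction absent so cells express M3R without RGS4; higher means more calcium signal and flags a non-specific hit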
# M3R basal Ca ctr: signal in non-induced cells without carbachol, RGS4 inhibitor counter-screen; shares compounds with RGS4 inh; HEK293 M3R/RGS4 non-induced, Fluo-4 calcium, no carbachol; normalised: buffer wells 0%, carbachol wells 100%; calcium response (agonist-mode artifact), % at 10 µM; 1,900 compounds, 22% hits; AID 493001;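 active = duplicate-averaged calcium rise in uninduced cells above buffer wells' mean plus 5 SD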
# A number is an active result; . = inactive; / = not tested or not shown.
SMILES,MrgX1 allo act,RGS4 inh,RGS4 act,MrgX1 agonist,Cl transport mod,MrgX1 antagonist,RGS4 block valid,M3R Ca ctr,M3R basal Ca ctr
COc1ccc(NC(=O)CSc2nnc(CC(=O)Nc3ccc(F)cc3)n2C)cc1,.,.,.,.,/,.,/,/,/
COc1cc(C=C(C(C)=O)C(C)=O)ccc1O,.,5.4,.,.,/,.,6.0%,.,.
Cc1ccc(NS(=O)(=O)c2cccc(C(=O)N(C)Cc3cccs3)c2)cc1,.,.,.,.,/,.,/,/,/
COc1ccc(C)cc1NC(=O)n1ncc2cc(Cl)ccc21,.,.,.,.,/,.,/,/,/
COc1cccc(/C=C(/C(=O)OCC(=O)NC2CCCCCCC2)c2ccccc2)c1,.,5,.,.,.,.,.,.,7.0%
O=C(N/N=C/c1ccc(O)cc1)NC12CC3CC(CC(C3)C1)C2,.,5.2,.,.,/,.,20%,58%,11%
Cc1ccc(C(=O)Nc2cccc(NC(=O)c3ccc(C)o3)n2)o1,.,.,.,.,/,.,/,/,/
CSCCC(NS(=O)(=O)c1ccc(C)cc1)C(=O)N1CC=C(c2ccccc2)CC1 (centres undefined),.,.,.,.,/,.,/,/,/
O=C(O)CCCn1cc(NC(=O)c2ccco2)cn1,.,.,.,.,.,.,/,/,/
COc1cccc(CN2CCCC(C(=O)c3ccc4c(c3)OCO4)C2)c1O (centres undefined),.,.,.,.,.,.,/,/,/
COc1ccc(C(=O)NCCCNC(=O)c2cnccn2)cc1Br,.,.,.,.,/,.,/,/,/
COc1ccc(-n2nc(C(=O)NCC(=O)N3CC(C)CC(C)C3)c3ccccc3c2=O)cc1OC (centres undefined),.,.,.,.,/,.,/,/,/
Cc1ccn2c(=O)nc(SCC(=O)Nc3cc(C)on3)nc2c1,.,.,.,.,/,.,/,/,/
CCOC(=O)[C@@H]1[C@H]2COc3cc(OC)ccc3[C@@H]2N2C(=O)N(c3ccc(Cl)cc3)C(=O)[C@]12C,.,.,.,.,/,.,.,.,.
CCCOc1ccc(C(=O)N(Cc2cccs2)C2CCS(=O)(=O)C2)cc1 (centres undefined),.,.,.,.,/,.,/,/,/
COC(=O)c1cc(C)nc2c1C(=O)C(=O)C=C2N1CCOCC1,.,21,.,.,/,.,34%,.,.
COC(=O)CSC1=C(C#N)C(=O)NC(c2ccccc2)S1 (centres undefined),.,5.1,.,.,/,.,47%,.,9.5%
O=C(Cc1ccccc1)Nc1cccc(N2C(=O)C=CC2=O)c1,.,7.5,.,.,.,.,12%,.,42%
Cc1ccc(C(=O)Nc2cccc(C(O)c3ccccc3)c2)cc1 (centres undefined),.,.,.,.,/,.,/,/,/
Cc1ccc(CC(=O)NCCC(=O)O)cc1,.,.,.,.,.,.,/,/,/
Cc1cccc(C)c1NC(=O)CN(C)C(=O)CSC(=S)N1CCCC1,.,.,.,.,/,.,/,/,/
O=C1CCCCC1C(Nc1ccc(Cl)cc1)c1ccccc1 (centres undefined),.,.,.,.,.,.,/,/,/
O=C(Cc1cccs1)Nc1nc(-c2ccccc2)cs1,.,.,.,.,.,.,/,/,/
O=C(COc1ccc([N+](=O)[O-])cc1)NCCC1=CCCCC1,.,5,.,.,.,.,.,.,.
O=C(O)c1ccc(/C=C2\COc3ccccc3C2=O)cc1,.,31,.,.,/,.,45%,.,.
SMILES,MrgX1 allo act,RGS4 inh,RGS4 act,MrgX1 agonist,Cl transport mod,MrgX1 antagonist,RGS4 block valid,M3R Ca ctr,M3R basal Ca ctr
COc1ccc(-c2ccc(SCC(=O)N3CC(=O)Nc4ccccc43)nn2)cc1,.,.,.,.,/,.,/,/,/
CCOC(=O)c1ccccc1NC(=O)N1CCn2c(C)ccc2C1CC (centres undefined),.,.,.,.,.,.,/,/,/
CC1CCN(CCCNC(=O)CCNC(=O)Cn2cnc3ccccc3c2=O)CC1,.,.,.,.,/,.,/,/,/
COc1ccccc1CNS(=O)(=O)c1ccc(-n2cnnn2)c(OC)c1,.,.,.,.,/,.,/,/,/
CC(=O)C1=C(S(=O)(=O)c2ccc(C)cc2)CS(=O)(=O)C1,/,26,.,/,.,/,40%,.,.
Cc1ccccc1Nc1nc(N)nc(COC(=O)c2cccn2C)n1,.,.,.,.,.,.,/,/,/
Cc1ccc(/C=C2/NC(=O)N(Cc3ccc(Br)cc3)C2=O)o1,.,.,.,.,.,.,.,.,22%
COc1ccc(OC)c(C2C=C(C34CC5CC(CC(C5)C3)C4)NC(=S)N2)c1 (centres undefined),.,8.81,.,.,.,.,14.5%,.,.
COCCN(C(=O)CSc1nc2ccc(OC)cc2[nH]1)c1c(N)n(Cc2ccccc2)c(=O)[nH]c1=O,.,.,.,.,/,.,/,/,/
Cn1c(-c2ccccn2)[n+](C)c2ccccc21,.,.,.,.,.,.,/,/,/
Cc1ccc(/C=C/c2ccc3cccc(O)c3n2)s1,.,.,.,.,/,.,/,/,/
CCOc1ccc(NC(=S)N2CCN(c3ccc(N4CCOCC4)nn3)CC2)cc1,.,.,.,.,.,.,/,/,/
COc1ccc(-c2cc(C(=O)NCCN3CCOCC3)no2)cc1OC,.,.,.,.,/,.,/,/,/
Cc1nnc(NC(=O)c2cccc(S(=O)(=O)N3CC(c4ccccc4)CC3=O)c2)s1 (centres undefined),.,.,.,.,.,.,/,/,/
Cc1ccc2c(c1)C1(C(=O)N2C)N2CC3(C)CN1CC(C)(C2)C3=O (centres undefined),.,.,.,.,.,.,/,/,/
COc1cccc(/C=N/c2sc(Cc3ccccc3)c(C)c2C(N)=O)c1O,.,5,.,.,.,.,24%,36%,.
Cc1cccc(C(=O)NCC(c2ccco2)N(C)C)c1 (centres undefined),.,.,.,.,.,.,/,/,/
O=C(/C=C/c1cccc(Cl)c1)c1ccc([N+](=O)[O-])o1,.,13.7,.,.,/,.,17.5%,33.5%,7.0%

# Assay outcomes (PubChem BioAssay)
